Laboratory results taken from ChEMBL document CHEMBL4651341, “The discovery of a novel series of compounds with single-dose efficacy against juvenile and adult Schistosoma species” (PLoS Negl Trop Dis, 2021).
pEC50: −log10 of the molar value. Values after ≈ are worked out from the molar mass of the structure shown.

Key:
[1] = Solubility at 25 degC of compound (diluted from DMSO) in PBS at pH 7.4 determined after 24h (1h sonication, 22h shaking, 1h sonication) by LCMS/MS; assay type: physicochemical
[2] = Partition coefficient of compound between n-octanol and PBS (pH7.4); assay type: physicochemical; details: octanol/water, pH 7.4
In short: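 Shake-flask method using octanol and PBS pH 7.4, each pre-saturated with the other. Compound was shaken 2 h at 850 rpm, 25 °C, then the phases were separated by centrifugation and both layers diluted and analysed by LC-MS/MS. LogD = log(octanol AUC × relative dilution / buffer AUC).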

[3] = Concentration required to kill 50% MRC5 cells as detected by Alamar blue staining; details: homo sapiens, read-out: TC50 (the source's name)
Schistosoma mansoni [4] = test: Concentration required to kill 50% of 21 day old worms 5 days after drug treatment.; assay type: functional, organism-based; details: Puerto Rican, 120 h
In short: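 Juvenile S. mansoni (Puerto Rican strain) were perfused from CD1 mice 3 weeks post-infection and washed. They were cultured 6–8 per well in 200 µL DMEM with 2 mM glutamine, penicillin/streptomycin and 10% FCS at 37 °C, 5% CO2. Viability of individual worms was scored on day 5 after dosing (120 h).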

Schistosoma mansoni [5] = test: (§1) Concentration required to kill 50% of 42 day old worms 5 days after drug treatment.; assay type: functional, organism-based; details: Puerto Rican, 120 h
In short: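 Adult S. mansoni were perfused from CD1 mice 6 weeks post-infection and washed. They were cultured 3 pairs per well in 1 mL DMEM with 2 mM glutamine, penicillin/streptomycin and 10% FCS […] at 37 °C, 5% CO2. Viability of individual worms was scored on day 5 (120 h).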

[6] = Concentration required to kill 50% MRC-5 cells as detected by Alamar blue staining; assay type: toxicity, cell-based, MRC5; details: homo sapiens, read-out: TC50 (the source's name)
[7] = Concentration required to kill 50% HepG2 cells as detected by MTT staining; assay type: toxicity, cell-based; details: homo sapiens, read-out: TC50 (the source's name)
[8] = Mean volume of distribution at steady state in Swiss albino male mice at 1 mg/kg per compound (administered iv in a mixture of 5 compounds to 3 mice) assessed by LCMS/MS.; assay type: ADME, organism-based; details: mouse, in vivo, read-out: Volume
In short: (§2)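 Male Swiss albino mice (~30 g), 3 per experiment, mostly dosed as mixtures of 5 compounds iv via the lateral tail vein. Vehicle: 10% DMSO/90% 50 mM Na2HPO4 with 0.5% Tween-80. Plasma stored at −20 °C and quantified by LC-MS after acetonitrile precipitation.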

[9] = Mean plasma concentration at 24h in Swiss albino male mice at […] per compound (administered orally in a mixture of 5 compounds to 3 mice) assessed by LCMS/MS.; assay type: ADME, organism-based; details: mouse, po
[10] = Mean half-life in Swiss albino male mice at 1 mg/kg per compound (administered iv in a mixture of 5 compounds to 3 mice) assessed by LCMS/MS.; assay type: ADME, organism-based; details: mouse, in vivo; in short: as §2
[11] = Mean time to peak plasma concentration in Swiss albino male mice at […] per compound (administered orally in a mixture of 5 compounds to 3 mice) assessed by LCMS/MS.; assay type: ADME, organism-based; details: mouse, po
[12] = Mean AUC inf in Swiss albino male mice at 1 mg/kg per compound (administered iv in a mixture of 5 compounds to 3 mice) assessed by LCMS/MS.; assay type: ADME, organism-based; details: male, Swiss albino, mouse, in vivo
In short: (§3)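 Male Swiss albino mice (~30 g), 3 per experiment, mostly dosed as mixtures of 5 compounds iv via the lateral tail vein. Vehicle: 10% DMSO/90% 50 mM Na2HPO4 with 0.5% Tween-80. Blood sampled at 5, 15, 30 min and 1, 2, 4, 8, 24 h. Plasma stored at −20 °C and quantified by LC-MS after acetonitrile precipitation.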

[13] = Mean observed clearance in Swiss albino male mice at 1 mg/kg per compound (administered iv in a mixture of 5 compounds to 3 mice) assessed by LCMS/MS.; assay type: ADME, organism-based; details: male, Swiss albino, mouse, in vivo, read-out: Clearance (converted); in short: as §3
[14] = Mean plasma concentration at 4h in Swiss albino male mice at […] per compound (administered orally in a mixture of 5 compounds to 3 mice) assessed by LCMS/MS.; assay type: ADME, organism-based; details: mouse, po
Schistosoma japonicum = test: as §1; assay type: functional, organism-based; details: Chinese, 120 h
[15] = Plasma protein binding determined at 10uM by LC-MS/MS.; assay type: ADME, cell-free
In short: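 Equilibrium dialysis of plasma spiked at 10 µM (0.1% DMSO) against PBS pH 7.4, 6 h at 37 °C, duplicates. Both chambers analysed by LC-MS/MS after acetonitrile precipitation. % free = buffer/plasma area ratio; recovery also calculated.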

Schistosoma haematobium = test: Concentration required to kill 50% of 84 day old worms 5 days after drug treatment.; assay type: functional, organism-based; details: Egyptian, 120 h
[16] = Mean oral bioavailability in Swiss albino male mice at […] per compound (administered in a mixture of 5 compounds to 3 mice) assessed by LCMS/MS.; also: dose 2.5 mg/kg; assay type: ADME, organism-based; details: male, Swiss albino, mouse, in vivo, read-out: Bioavailability
[17] = Plasma protein binding determined at 1uM by LC-MS/MS.; assay type: ADME, cell-free
[18] = Percentage of parent compound remaining after incubation for 30 minutes with cyropreserved mouse hepatocytes at a concentration of 1uM compound and […], determined by LCMS; assay type: ADME, tissue-based, Hepatocyte; details: cryopreserved mouse hepatocytes, read-out: Stability
In short: (§4)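 Compound was incubated at 1 µM final (2 µM working solution mixed 1:1 with hepatocyte suspension) in supplemented KHB pH 7.4. Conditions: 37 °C, 5% CO2, gentle mixing, duplicates. Reaction quenched with ice-cold acetonitrile containing standard; analysed by LC-MS/MS. % remaining = AUC at t / AUC at T0.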

[19] = Plasma protein binding determined at 10uM by LC-MS/MS.; details: human
[20] = Concentration of drug in plasma at 24h following oral drug adminstration at given dose. Determined by LCMS/MS; assay type: ADME, organism-based; details: CD1, mouse
In short: (§5)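 Plasma sampled from the mice of the efficacy experiments, each animal sampled once: one animal per group at 1, 4 and 8 h, two per group at 24 h. Plasma prepared by acetonitrile protein precipitation and analysed by LC-MS against a 10-point calibration line spiked in blank matrix, with QCs at three or more levels.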

[21] = Concentration of drug in plasma at 4h following oral drug adminstration at given dose. Determined by LCMS/MS; assay type: ADME, organism-based; details: CD1, mouse; in short: as §5
[22] = Solubility at 25 degC of compound (diluted from DMSO) in FeSSIF at pH 5.0 (11.2 g/l of SIF powder [Na-taurocholate: 15.0mM, Lecithin:3.75mM, Pancreatin:40mg/ml], 4.04 g/l of NaOH, 8.65 g/l Glacial Acetic Acid, 11.87 g/l NaCl) determined after 24h (1h sonication, 22h shaking, 1h sonication) by LCMS/MS; assay type: physicochemical
Schistosoma mansoni [23] = test: Percentage of worms remaining following treatment of female CD1 mice infected with S. mansoni worms (21 day old - juvenile or 42 day old - adult) with compound by oral gavage. Worms were recovered by portal perfusion with citrate saline 8-14 days post treatment and counted. Percentages are from a mean of 5 or 6 animals.; assay type: functional, Mus musculus; parameters: concentration or dose not given beside the values
In short: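 Female CD1 mice were infected subcutaneously with 150 cercariae and treated at day 21 (juvenile) or day 42 (adult). Single oral gavage, or two doses 12 h apart, given in 7% Tween-80/3% ethanol/water (sonicated) or in 1:19 DMSO:corn oil. Controls received vehicle only. Worm recoveries are group means, n = 5–6.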

[24] = Solubility at 25 degC of compound (diluted from DMSO) in FaSSIF at pH 6.5 (2.24 g/l of SIF powder [Na-taurocholate: 3.0mM, Lecithin:0.75mM, Pancreatin:10mg/ml], 0.42 g/l of NaOH, 4.4 g/l NaH₂PO₄ monobasic dihydrate, 6.19 g/l NaCl) determined after 24h (1h sonication, 22h shaking, 1h sonication) by LCMS/MS; assay type: physicochemical
[25] = Percentage of parent compound remaining after incubation for 90 minutes with cyropreserved mouse hepatocytes at a concentration of 1uM compound and […], determined by LCMS; assay type: ADME, tissue-based, Hepatocyte; details: cryopreserved mouse hepatocytes, read-out: Stability; in short: as §4
[26] = Percentage of parent compound remaining after incubation for 90 minutes with cyropreserved human hepatocytes at a concentration of 1uM compound and 1 million cells/uL, determined by LCMS/MS; assay type: ADME, tissue-based, Hepatocyte; details: cryopreserved human hepatocytes, read-out: Stability; in short: as §4

SMILES	solubility kinetic at 24 h [1] [µM]	Lipophilicity [2]	CC50 [3] [µM]	pEC50 (Schistosoma mansoni [4])	pEC50 (Schistosoma mansoni [5])	CC50 [6] [µM]	CC50 [7] [µM]	Vd [8] [L/kg]	concentration at 24 h [9] [ng/mL]	half-life [10] [h]	Tmax [11] [h]	AUC(0-inf) [12] [ng·h/mL]	clearance [13] [mL/min/kg]	concentration at 4 h [14] [ng/mL]	pEC50 (Schistosoma japonicum)	Binding ([15]; mouse) [%]	pEC50 (Schistosoma haematobium)	bioavailability [16] [%]	remaining at 0.5 h, 1 µM [18] [%]	Efficacy (Schistosoma mansoni [23]) [%]	also measured
CC(C)c1cccc(-c2cn3c(-c4ccc(O)cc4)cnc3cn2)c1	0.383 (≈ 0.126 µg/mL)	3.62 =	> 30	5.82	5.87	30	–	–	–	–	–	–	–	–	–	–	–	–	–	–	–
COc1ccc(-c2c(C(C)C)nc3cnc(-c4cccc(C(F)(F)F)c4)cn23)cc1O	2.11 (≈ 0.902 µg/mL)	3.63 =	–	7.18	> 7.09	21.9	> 11.1	5.13	0.1	1.92	0.25	105	79.2	3.5	7.07	99.93	7.21	7.84	36.2	–	Binding ([17]; human): 100%; Binding ([17]; mouse): 100%
COc1ccc(-c2cnc3cnc(-c4cccc(C(C)C)c4)cn23)cc1OC	2.62 (≈ 0.978 µg/mL)	4.92 =	–	5.59	5.87	27.8	–	–	–	–	–	–	–	–	–	–	–	–	–	–	Binding [19]: 99.985%
COc1ccc(-c2cnc3cnc(-c4cccc(C(C)C)c4)cn23)cc1O	2.29 (≈ 0.823 µg/mL)	3.56 =	18.6	6.31	6.58	18.6	–	–	–	–	–	–	–	–	–	–	–	–	26.4	–	–
CCc1nc2cnc(-c3ccc(F)c(C(F)(F)C(F)(F)F)c3)cn2c1-c1c(F)cc(O)cc1F	0.742 (≈ 0.362 µg/mL)	6.33 =	–	7.87	8.04	–	7.23	7.32	123	24.7	0.25	2210	3.82	208	–	99.9935	–	83.2	–	49.1	concentration at 24 h [20]: 10.4 ng/mL; concentration at 4 h [21]: 104 ng/mL; solubility kinetic at 24 h [22]: 200 µM (≈ 97.5 µg/mL); Binding ([15]; human): 99.9955%; solubility kinetic at 24 h [24]: 111 µM (≈ 54.1 µg/mL); remaining at 1.5 h, 1 µM [25]: 61.5%; remaining at 1.5 h, 1 µM [26]: 41.7%
O=C(C1CCCCC1)N1CC(=O)N2CCc3ccccc3C2C1 (configuration not stated) [PRAZIQUANTEL]	–	–	–	5.33	6.52	> 50	–	–	–	–	–	–	–	–	6.79	–	7.07	–	–	79	–
